The sample as a whole holds a higher share of hits than the screen did.
INS promoter act = TRM-6 insulin promoter activation. 0.81% of 130,000 active. activation, % at 2 µM. TRM-6 cells, insulin promoter eGFP reporter, imaging; plate-scaled: unstimulated 0, stimulated control 100;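 active = activation at 2 µM above a set limit, confirmed on inspection of the cell images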;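 note: share of cells whose green reporter signal exceeds an intensity cutoff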
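System: human fetal islet-derived TRM-6 cells with tamoxifen-inducible insulin promoter–eGFP reporter; input: seeding density of 1,000 cells per well; buffer or medium: Low-glucose (5.5 mM) medium with tamoxifen; incubation: compound exposure 48 h, 37 °C; measured by: high-content imaging of fixed cells with Hoechst nuclear stain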
Of the large screens only hits and unclear results are named; the others gave an inactive call.

N#CC1=C(N)OC2=C(C(=O)CCC2)C1c1ccc(OC(=O)N2CCOCC2)cc1 (centres undefined)	none
Cc1cc(Cl)ccc1OCC(=O)N1CCCCC1	none
CCCCNC(=O)COC(=O)c1ccc(NC(C)=O)cc1	none
CCN(CC)S(=O)(=O)c1cc(C(=O)OCC(=O)Nc2cccc(C)c2C)ccc1F	none
COc1ccc(/C=N/NC(=O)c2ccc(N(C)S(=O)(=O)c3ccccc3)cc2)cc1	none
O=P(OC1CCCCC1)(OC1CCCCC1)C(O)c1ccccc1 (centres undefined)	INS promoter act 104
Cc1ccc(-n2nnnc2SCn2nnc3ccccc3c2=O)c(C)c1	none
Cc1ccc(CCNC(=O)C2CCN(c3nn4c(=O)cc(C)nc4s3)CC2)cc1	none
CCCn1c(SCC(=O)c2cc(C)c(C)cc2C)n[nH]c1=O	none
Cc1ccc(-c2cc(C(F)F)n3ncc(C(=O)Nc4cn(C)nc4C)c3n2)cc1	none
O=C(NCCOc1ccccc1)c1n[nH]c(=O)c2ccccc12	none
COc1ccc(CNC(=O)c2ccccc2SC)cc1	none
O=C(NCC1CCCO1)C1c2ccccc2C(=O)N1C1CCCCCCC1 (centres undefined)	none
CCN(CC)c1ccc2c(c1)oc(=O)c1c(Cl)cc(=O)oc12	none
CCn1c(SCc2nc3ccccc3[nH]2)nnc1-c1cccs1	none
CC(C)(C)c1ccc(C(=O)N2CCCCCC2=O)cc1	INS promoter act 585
Cc1nc(C#N)c(N/N=C/c2cccc(Cl)c2)o1	INS promoter act 300
CCN1/C(=C\C=C(C(C)=O)C(C)=O)Sc2ccccc21	INS promoter act 669
Cc1ccc(Cl)cc1NC(=S)NCCCSC1CCCCC1	none
Cc1cccn2c(=O)c(C=NCCO)c(NCc3ccco3)nc12	none
Cc1ccnc(N(C(=O)c2cccs2)C(=O)c2cccs2)c1	INS promoter act 83.9
COC(=O)Cc1ccc(NC(=S)Nc2ccc(N3CCOCC3)cc2)cc1	none
Nc1nncn1C(=O)CCCN1C(=O)c2ccccc2C1=O	none
Clc1ccc(-c2nc(N3CCCCC3)nc3ccccc23)cc1	none
C=CCOC(=O)C1=C(C)Nc2nnnn2C1c1ccc(OC)cc1OC (centres undefined)	none
CCOC(=O)N1CCN(CCC(=O)Nc2ccc(OC(F)(F)F)cc2)CC1	none
O=C(CSCc1ccc(Cl)cc1Cl)Nc1nccs1	none
O=S(=O)(NC1CCCCC1NS(=O)(=O)c1ccc(F)cc1)c1ccc(F)cc1 (centres undefined)	INS promoter act 513
CC(C)(C)NC(=O)C1CCN(C(=O)c2ccc(Br)cc2)CC1	none
O=C(O)CC1SC(=Nc2ccccc2)N(c2ccccc2)C1=O (centres undefined)	none
C/C(CC1CC(COCCC(C)C)OC1=O)=N\NC(N)=S (centres undefined)	none
Cc1ccc(S(=O)(=O)Nc2cnn(-c3ccccc3)c(=O)c2Cl)cc1	none
CN(CC(=O)N1CCCC1)S(=O)(=O)c1ccc(Cl)cc1	none
CC(=O)/C(C(=N)N1CCN(c2cccc(Cl)c2)CC1)=C(\C)O	none
CCOC(=O)c1ccc(S(=O)(=O)NNC(=O)COc2ccccc2C)cc1	none
COc1cccc(-n2nnnc2SCC(=O)c2cc(OC)ccc2OC)c1	none
CCc1cccc2cc3c(N)c(C(=O)Nc4ccc(S(=O)(=O)N5CCCC5)cc4)sc3nc12	INS promoter act 203.0
O=C(O)C1CCCN(S(=O)(=O)c2ccc3c(c2)OCCO3)C1 (centres undefined)	none
C=CCNC(=S)/C(=C(/[O-])c1ccccc1Br)[n+]1ccccc1	none
CCOC(=O)C(C(C)C)C(N)Cc1ccc(F)cc1 (centres undefined)	none
Cc1cccc(-c2nc(CN3CCCC(C(=O)NC4CCCCCC4)C3)c(C)o2)c1 (centres undefined)	INS promoter act 171
CCN(CC)S(=O)(=O)c1ccc(NC2c3ncccc3C(=O)N2Cc2ccccc2)cc1 (centres undefined)	none
O=C(Nc1ccccc1)Nc1cccc(Cl)c1Cl	none
CCSc1nn2c(=O)c3ccccc3nc2s1	none
COC(=O)c1sccc1NC(=O)c1ccco1	none
Cc1noc(C)c1CSc1nc2ccccc2s1	none
Clc1ccc(CNc2nc(CN3CCOCC3)nc3scc(-c4ccccc4)c23)cc1	none
O=C(NCc1ccccc1)c1ccc(N2C(=O)C3CCCCC3C2=O)cc1 (centres undefined)	none
COC1(OC)C(/C=C/c2ccc(Cl)cc2)C(C#N)(C#N)C1(OC)OC (centres undefined)	none
Cc1ccc(SCC(=O)Nc2ccc(S(N)(=O)=O)cc2)cc1	none
c1ccc(-c2nc(-n3nc4ccccc4n3)nc3ccccc23)cc1	INS promoter act 145.5
COc1ccc(-c2onc3ccc(Cl)cc23)cc1OC	none
COc1ccc(CCn2ccc(O)c(Cc3c(F)cccc3Cl)c2=O)cc1OC	none
O=C(N/N=C/c1ccc[nH]1)c1ccncc1	none
O=C(Cn1cc(C(=O)c2ccco2)c2ccccc21)NCc1ccco1	INS promoter act 97
CCN(CC)CCn1cnc2c([nH]c3cccc(OC)c32)c1=O	none
COc1ccc(/C=N/NC(=O)c2ccncc2)cc1Cn1nc([N+](=O)[O-])c(Br)c1C	INS promoter act 393.8
COc1ccccc1NS(=O)(=O)c1cc([N+](=O)[O-])ccc1N/N=C/c1c[nH]c2ccccc12	INS promoter act 263.6
Cc1c(O)c(=O)ccn1Cc1ccccc1	INS promoter act 257.1
CC(C)CC(=O)NC(=S)Nc1ccc(S(=O)(=O)N2CCN(C)CC2)cc1	none
CC(=O)c1ccc(NC(=O)NCc2ccc(F)cc2)cc1	INS promoter act 326
Cc1cccc(C)c1NC(=O)C1(N2CCN(C(=O)c3ccco3)CC2)CCCCC1	none
CC(O)C(NS(=O)(=O)c1ccc(Cl)cc1)C(=O)OCC(=O)N1CCN(c2ccccc2)CC1 (centres undefined)	none
COc1ccccc1-c1nc(S(=O)(=O)c2ccc(Cl)cc2)c(N(C)C)o1	INS promoter act 471
COc1ccc(C(=O)NC2(C(F)(F)F)C(=O)Nc3c2c(=O)[nH]c(=O)n3CCc2ccc(OC)c(OC)c2)cc1 (centres undefined)	none
O=C(Nc1ccc(OCC(F)(F)C(F)F)cc1)c1ccncc1	none
CC(=O)Nc1ccc(NC(=O)CSc2nc(C)nc3sc(C)c(C)c23)cc1	none
Cc1ccc(S(=O)(=O)N(CCC(=O)O)c2ccccc2)cc1	none
CCn1c(CC(=O)Nc2ccc(C)cc2)nnc1SCC(=O)N1CCN(c2ccccc2)CC1	none
CC(C)c1ccc(/C=N/NC(=O)c2cccc(Cl)c2)cc1	INS promoter act 516.7
COc1ccc(C)cc1NC(=O)CSc1nnc(COc2ccc(Cl)cc2)n1Cc1ccco1	INS promoter act 142
COc1ccc(OCC(=O)Nc2ccccc2O)cc1	none
OCc1nc2ccccc2n1CCCOc1ccccc1	none
COc1cc(-c2nc(S(=O)(=O)c3ccc(Cl)cc3)c(N3CCOCC3)o2)cc(OC)c1OC	none
O=C1/C(=C/c2ccc(F)cc2)CCC1C1CCCC1 (centres undefined)	INS promoter act 442
CNC(=S)/N=C/NOCc1ccc(Cl)cc1Cl	none
CCOC(=O)/C(C#N)=C\c1ccc(CC)s1	none
COc1ccc(C(C)NC(=O)c2ccccc2)cc1 (centres undefined)	none

Compound activity from PubChem.
